High-throughput results deposited in PubChem by The Scripps Research Institute Molecular Screening Center.
M1 antag: antagonists of human M1 muscarinic receptor; inhibition, % at 3 µM; CHO-K1 hM1, Fluo-8 calcium fluorescence, ACh EC80 antagonist; actives 1.3% (n = 360,000); AID 588852;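 active = percent inhibition above its own plate's cutoff, namely the mean of that plate's compound wells plus 3 SD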;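 note: peak over basal fluorescence ratio during 140 s after agonist addition; 0% = ACh EC80 plus DMSO and 100% = DMSO alone without agonist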
CHRM1 PAM: positive allosteric modulators of human M1 muscarinic receptor; P11229; CHO-K1 hM1, Fluo-8 calcium fluorescence, ACh EC20; 0% = ACh EC20, 100% = maximal ACh; activation, % at 3 µM; actives 0.088% (n = 360,000); AID 588819; in the data active = activation above about 19%, passing the limit was not always enough
TAAR1 antag: human TAAR1 antagonism. Q96RJ0. CHO RD-HGA16 TAAR1, Fluo-8 calcium fluorescence, antagonist. inhibition, % at 3 µM. actives 1.5% (n = 360,000);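 active = inhibition above a per-plate cutoff, the mean inhibition of test compounds on that plate plus 3 SD, cut at about 49% in these data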;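 note: 0% = DMSO plus EC80 beta-PEA response and 100% = DMSO alone without agonist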
Target sequence (Q96RJ0 whole entry, looked up): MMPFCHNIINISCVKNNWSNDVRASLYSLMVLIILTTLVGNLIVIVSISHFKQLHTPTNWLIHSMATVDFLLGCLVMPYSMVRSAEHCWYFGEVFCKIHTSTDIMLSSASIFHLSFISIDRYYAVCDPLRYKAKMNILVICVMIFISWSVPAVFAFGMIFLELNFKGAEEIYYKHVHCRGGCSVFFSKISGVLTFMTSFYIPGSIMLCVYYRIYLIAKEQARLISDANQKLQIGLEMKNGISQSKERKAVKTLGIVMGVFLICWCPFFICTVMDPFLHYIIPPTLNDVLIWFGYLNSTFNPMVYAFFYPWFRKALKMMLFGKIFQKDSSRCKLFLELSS
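Test system – hTAAR1-expressing CHO RD-HGA16 cells, Gα16-coupled · Also added – β-PEA at EC80 concentration, post-compound challenge · Compound – 3 µM, single point · Incubation – dye loading 75 min at 37 °C, then 30 min room temperature · Measured by – Fluo-8 intracellular calcium dye fluorescence, real-time kinetic reads · Benchmarks – vehicle and agonist controls · Replicates – singlicate, one well per test compound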
TAAR1 agonist: agonists of human TAAR1; Q96RJ0; CHO RD-HGA16 TAAR1, Fluo-8 calcium fluorescence; vehicle wells 0%, saturating PEA agonist 100%; activation, % at 3 µM; actives 0.99% (n = 360,000);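 active = activation above the mean activation of all test compounds in the run plus 3 SD, cut at about 38% in these data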
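System: CHO-derived RD-HGA16 cells with stable Gα16 and human TAAR1. Times: 17-24 h plating, Fluo-8 75 min 37 °C, 30 min RT. Measured by: calcium-sensitive Fluo-8 signal, excitation 470-495, emission 515-575 nm. Read-out basis: % activation relative to PEA EC100 response. Control set: DMSO and PEA EC100. Repeats: no replicates (n 1).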
CHRM1 agonist: agonists of human M1 muscarinic receptor | P11229 | CHO-K1 hM1, Fluo-8 calcium fluorescence, agonist mode; 0% DMSO, 100% acetylcholine EC100 | activation, % at 3 µM | actives 0.33% (n = 360,000) | AID 588814;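 active = activation above the run's mean compound activation plus 3 SD, cut at about 16% in these data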;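 note: peak over basal fluorescence ratio within a 140 s kinetic read after compound addition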
* marks the source's active call; other numbers are inactive results. Compounds with a hit are over-represented: about 3.4% of the library has one in this group of screens.

C/C=C(\C)C(=O)NCCN1C2=NC[C@H](C)N2C[C@@H]1Cc1ccc(OC)cc1 was read as M1 antag 5, CHRM1 PAM -9, TAAR1 antag 8, TAAR1 agonist 3 and CHRM1 agonist -14.
For CCCCCCCCN1C(=O)[C@@H](CC(=O)NCCCOCCCC)C[C@@]2(C(=O)OC)C1=C[C@H](C1CCCC1)O[C@@H]2C the results were TAAR1 antag -16 and TAAR1 agonist -2.
Screening O=C1C=CC(=Nc2ccc3c(c2)Cc2ccccc2-3)O1 returned M1 antag -3, CHRM1 PAM -1, TAAR1 antag 8, TAAR1 agonist 5 and CHRM1 agonist -4.
O=C(CC(=O)c1ccccc1)CC(O)(C=Cc1ccccc1)c1ccccc1 (stereo unspecified) was read as M1 antag -14, CHRM1 PAM 1, TAAR1 antag 51*, TAAR1 agonist 7 and CHRM1 agonist -4.
For Cc1ccsc1/C=N/NC(=O)c1nnn(-c2nonc2N)c1CN(C)c1ccccc1 the results were M1 antag 6, CHRM1 PAM -5, TAAR1 antag 49*, TAAR1 agonist 7 and CHRM1 agonist -1.
Screening CCN(CC)c1ccc(C2C(C(=O)OC)=C(C)NC(C)=C2C(=O)OC)cc1 returned M1 antag 37*, CHRM1 PAM -26, TAAR1 antag 8, TAAR1 agonist 9 and CHRM1 agonist -7.
For CCc1ccc(C(=O)NCc2ccc(Cl)cc2Cl)cc1 the results were M1 antag 1, CHRM1 PAM -5, TAAR1 antag -11, TAAR1 agonist -1 and CHRM1 agonist -9.
`COC(=O)c1cc2c(c3c4cc(OC)ccc4n(S(=O)(=O)c4ccc(OC)cc4)c13)C(=O)N(C1CCCCC1)C2` gave TAAR1 antag -23 and TAAR1 agonist 0.
O=C(N[C@H](Cc1ccccc1)C(=O)NCCN1CCOCC1)[C@H]1O[C@@H](n2ccc(=O)[nH]c2=O)[C@H](O)[C@@H]1O was read as TAAR1 antag 0 and TAAR1 agonist 0.
For CC(=O)c1c(N2CCN(c3ccccc3)CC2)nc(=S)n(-c2ccccc2)c1C the results were M1 antag 16, CHRM1 PAM -18, TAAR1 antag 15, TAAR1 agonist 6 and CHRM1 agonist -3.
`Fc1ccc(-c2nnc3ccc(N4CCCC4)nn23)cc1` gave M1 antag 102*, CHRM1 PAM -30, TAAR1 antag 3, TAAR1 agonist -3 and CHRM1 agonist -5.
`Clc1ccc(SCCOCCN2CCCCCC2)cc1` gave M1 antag 42*, CHRM1 PAM -27, TAAR1 antag -13, TAAR1 agonist 13 and CHRM1 agonist -7.
`COC(=O)C1=C(C)N(Cc2ccccc2C(F)(F)F)C(=NCc2ccc3c(c2)OCO3)NC1c1cccc(Cl)c1` (stereo unspecified) gave TAAR1 antag 8 and TAAR1 agonist 17.
Screening CCOC(=O)N1CCC(N2Cc3cccc(C(=O)NCc4ccccn4)c3C2=O)CC1 returned M1 antag 28*, CHRM1 PAM -22, TAAR1 antag -9, TAAR1 agonist 1 and CHRM1 agonist -10.
CN(CC(=O)Nc1cccc(F)c1)CC(=O)Nc1ccccc1[N+](=O)[O-] was read as M1 antag 14, CHRM1 PAM -10, TAAR1 antag 7, TAAR1 agonist 6 and CHRM1 agonist -2.
COCC#Cc1cnc2c(c1)C(=O)N([C@@H](C)CO)C[C@H](C)[C@H](CN(C)C(=O)c1ccc3c(c1)OCO3)O2 was read as TAAR1 antag -2 and TAAR1 agonist 2.
CC1(Cc2ccc(Cl)s2)C(=O)Nc2c(Cl)ccc(Cl)c21 (stereo unspecified) was read as M1 antag 32*, CHRM1 PAM -20, TAAR1 antag 27, TAAR1 agonist 3 and CHRM1 agonist -6.
For O=C(O)CC(c1ccc(Cl)cc1)N1Cc2ccccc2C1=O (stereo unspecified) the results were M1 antag 6, CHRM1 PAM 1, TAAR1 antag -2, TAAR1 agonist 4 and CHRM1 agonist -2.
O=C(NCc1ccc(Cl)cc1)C1CCN(S(=O)(=O)c2ccc(N3CCCC3=O)cc2)CC1 was read as M1 antag 33*, CHRM1 PAM -15, TAAR1 antag 13, TAAR1 agonist 5 and CHRM1 agonist 1.
CCN1C(=O)[C@H]2[C@@H](c3ccc(OC)cc3)N[C@]3(CCCN(Cc4ccc(Br)cc4)C3=O)[C@H]2C1=O was read as M1 antag -12, CHRM1 PAM 13, TAAR1 antag -22, TAAR1 agonist 1 and CHRM1 agonist -2.
CSc1nc(C)c(C(=O)C[n+]2ccccc2C)cc1C#N was read as M1 antag 40*, CHRM1 PAM -19, TAAR1 antag -15, TAAR1 agonist 2 and CHRM1 agonist -6.
For CC(=O)C1=C(C)N(CC(C)C)C(=S)NC1c1cccc(Cl)c1 (stereo unspecified) the results were TAAR1 antag 19 and TAAR1 agonist -3.
`COc1ccc2[nH]c(=O)c(CN(CCO)S(=O)(=O)c3ccc(C)cc3)cc2c1` gave M1 antag 8, CHRM1 PAM -6, TAAR1 antag -3, TAAR1 agonist 0 and CHRM1 agonist -8.
`COc1ccc(OCc2n(CC(=O)OC3CC(C)CCC3C(C)C)c3ccccc3[n+]2C)cc1` (stereo unspecified) gave M1 antag 39*, CHRM1 PAM -22, TAAR1 antag 5, TAAR1 agonist 22 and CHRM1 agonist -5.
c1ccc(-c2cn(-c3ccccc3)c3[n+]2CCCS3)cc1 was read as M1 antag 7, CHRM1 PAM -6, TAAR1 antag 6, TAAR1 agonist 14 and CHRM1 agonist -8.
Screening Cc1ccc(NS(=O)(=O)c2ccc(C(=O)OCC(=O)N3CCCCC3)cc2)cc1 returned M1 antag 8, CHRM1 PAM -4, TAAR1 antag 41, TAAR1 agonist 41* and CHRM1 agonist 11.
`Cc1ccc(Nc2nnc(SCC(=O)NC3CC3)s2)cc1` gave M1 antag -18, CHRM1 PAM 19, TAAR1 antag -15, TAAR1 agonist 10 and CHRM1 agonist -4.
For Cn1nc(C(F)(F)F)c(-c2cccc(C(F)(F)F)c2)c1NC(=O)Nc1ccc(F)cc1 the results were M1 antag 38*, CHRM1 PAM -19, TAAR1 antag -1, TAAR1 agonist 5 and CHRM1 agonist 3.
CN(Cc1ccccc1)C(c1ccnc2ccccc12)c1nnnn1-c1ccc2c(c1)OCCO2 (stereo unspecified) was read as TAAR1 antag 23 and TAAR1 agonist 2.
`COc1cccc(Cn2cccc(NC(=O)Nc3ccc(C#N)cc3)c2=O)c1` gave M1 antag 15, CHRM1 PAM -7, TAAR1 antag 53*, TAAR1 agonist 8 and CHRM1 agonist 0.
